The results in this text go back to ChEMBL document CHEMBL4038306, “Development of an Aryloxazole Class of Hepatitis C Virus Inhibitors Targeting the Entry Stage of the Viral Replication Cycle” (J Med Chem, 2017).

Series [1] can be described thus: Kinetic solubility of the compound in pH 7.4 phosphate buffer. The format is physicochemical. The following applies: read-out: Kinetic_solubility.
Series [2] in a line: Permeability of the compound by PAMPA. In kind it is physicochemical. The following applies: for Papp: read-out: permeability. In outline:
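Passive diffusion measured by stirred double-sink PAMPA; permeability expressed in 10⁻⁶ cm/s.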

Values after ≈ are worked out from the molar mass of the structure shown.

As for `Cc1ccccc1-c1nc(CN2CCC(C(=O)NCCCN3CCOCC3)CC2)c(C)o1`, the solubility kinetic in series [1] is above 65 µg/mL. Also, the Papp in series [2] amounted to 432 ×10⁻⁶ cm/s.
The like results for `Cc1ccccc1-c1nc(CN2CCC(C(=O)NCCCN3CCCCC3)CC2)c(C)o1` were, in that order, above 65 µg/mL and 34.5 ×10⁻⁶ cm/s.
The like results for `Cc1cc(-c2nc(CN3CCC(C(=O)NCCCN4C[C@H](C)C[C@H](C)C4)CC3)co2)ccc1F` were, in that order, above 70 µg/mL and 215 ×10⁻⁶ cm/s.
In the same order, the values of `Cc1ccccc1-c1nc(CN2CCC(C(=O)NCCCN3CCC(C)CC3)CC2)c(C)o1` are above 67 µg/mL and 425 ×10⁻⁶ cm/s.
`Cc1ccccc1-c1nc(CN2CCC(C(=O)N3CCN(CCN(C)C)CC3)CC2)c(C)o1`: the solubility kinetic in series [1] is above 67 µg/mL. For the same compound, in series [2], the Papp stood at 14 ×10⁻⁶ cm/s.
In the same order, the values of `Cc1oc(-c2c(Br)cccc2Br)nc1CN1CCC(C(=O)NCCCN2C[C@H](C)C[C@H](C)C2)CC1` are 62.4 µg/mL (≈ 102 µM) and below 1 ×10⁻⁶ cm/s.
As to `COc1cccc(Br)c1-c1nc(CN2CCC(C(=O)NCCCN3C[C@H](C)C[C@H](C)C3)CC2)c(C)o1`, the solubility kinetic in series [1] was above 83 µg/mL. Moreover, in series [2], the Papp came to 245 ×10⁻⁶ cm/s.
As for `COc1cccc(F)c1-c1nc(CN2CCC(C(=O)NCCCN3C[C@H](C)C[C@H](C)C3)CC2)c(C)o1`, in series [1], the solubility kinetic is above 74 µg/mL.
In the case of `Cc1cccc(F)c1-c1nc(CN2CCC(C(=O)NCCCN3C[C@H](C)C[C@H](C)C3)CC2)c(C)o1`, the solubility kinetic in series [1] is above 72 µg/mL. Moreover, the Papp in series [2] was 234 ×10⁻⁶ cm/s.
Regarding `Cc1cccc(Cl)c1-c1nc(CN2CCC(C(=O)NCCCN3C[C@H](C)C[C@H](C)C3)CC2)c(C)o1`, in series [1], the solubility kinetic is above 74 µg/mL. Further, the Papp in series [2] came out at 196 ×10⁻⁶ cm/s.
In the same order, the values of `Cc1ccccc1-c1nc(CN2CCC(C(=O)NCCCN3CC4CCCC(C4)C3)CC2)c(C)o1` are above 71 µg/mL and 331 ×10⁻⁶ cm/s.
With `Cc1oc(-c2c3ccccc3cc3ccccc23)nc1CN1CCC(C(=O)NCCCN2C[C@H](C)C[C@H](C)C2)CC1`, the solubility kinetic in series [1] was found to be 62.1 µg/mL (≈ 112 µM).
On to `Cc1ccccc1-c1nc(CN2CCC(C(=O)NCCCN3[C@H](C)CCC[C@@H]3C)CC2)c(C)o1`, for which the solubility kinetic in series [1] was above 69 µg/mL. Moreover, the Papp in series [2] came to 55.4 ×10⁻⁶ cm/s.
As to `COc1cccc(OC)c1-c1nc(CN2CCC(C(=O)NCCCN3C[C@H](C)C[C@H](C)C3)CC2)c(C)o1`, in series [1], the solubility kinetic is above 76 µg/mL.
Turning to `CCc1ccccc1-c1nc(CN2CCC(C(=O)NCCCN3C[C@H](C)C[C@H](C)C3)CC2)c(C)o1`, the solubility kinetic in series [1] amounted to 55.9 µg/mL (≈ 116 µM). The Papp in series [2] stood at 106 ×10⁻⁶ cm/s.
In the same order, the values of `Cc1cc(C)cc(-c2nc(CN3CCC(C(=O)NCCCN4C[C@H](C)C[C@H](C)C4)CC3)c(C)o2)c1` are above 71 µg/mL and 864 ×10⁻⁶ cm/s.
With `Cc1ccccc1-c1nc(CN2CCC(C(=O)NCCCN3CC(C)(C)CC(C)(C)C3)CC2)c(C)o1`, the Papp in series [2] was above 1400 ×10⁻⁶ cm/s.
For `CC[C@@H]1C[C@H](CC)CN(CCCNC(=O)C2CCN(Cc3nc(-c4c(F)cccc4F)oc3C)CC2)C1`, the Papp in series [2] came to 130 ×10⁻⁶ cm/s.
For the compound `COc1cccc(Cl)c1-c1nc(CN2CCC(C(=O)NCCCN3C[C@H](C)C[C@H](C)C3)CC2)c(C)o1`, the solubility kinetic in series [1] is above 76 µg/mL. Moreover, the Papp in series [2] was determined as 51 ×10⁻⁶ cm/s.
The like results for `Cc1ccc(-c2nc(CN3CCC(C(=O)NCCCN4C[C@H](C)C[C@H](C)C4)CC3)c(C)o2)cc1C` were, in that order, above 71 µg/mL and 219 ×10⁻⁶ cm/s.
Consider `Cc1oc(-c2ccccc2Cl)nc1CN1CCC(C(=O)NCCCN2C[C@H](C)C[C@H](C)C2)CC1`, for which the solubility kinetic in series [1] is above 72 µg/mL. Moreover, the Papp in series [2] worked out at 352 ×10⁻⁶ cm/s.
For `Cc1ccccc1-c1nc(CN2CCC(C(=O)NCCCCN3C[C@H](C)C[C@H](C)C3)CC2)c(C)o1`, in series [1], the solubility kinetic was above 71 µg/mL. In addition, the Papp in series [2] was 288 ×10⁻⁶ cm/s.
In the case of `Cc1cccc(Cl)c1-c1nc(CN2CCC(C(=O)NCCCN3CCC(C)(C)CC3)CC2)c(C)o1`, the solubility kinetic in series [1] was above 74 µg/mL.
Turning to `CCN(CC)CCCCNC(=O)C1CCN(Cc2nc(-c3ccc(OC)c(OC)c3)oc2C)CC1`, the solubility kinetic in series [1] was above 72 µg/mL. In series [2], the Papp is 10.4 ×10⁻⁶ cm/s.
With `Cc1cccc(-c2nc(CN3CCC(C(=O)NCCCN4C[C@H](C)C[C@H](C)C4)CC3)c(C)o2)c1`, in series [1], the solubility kinetic is above 69 µg/mL. Further, the Papp in series [2] was determined as 279 ×10⁻⁶ cm/s.
With `Cc1ccccc1-c1nc(CN2CCC(C(=O)NCCCN3C[C@H](C)C[C@H](C)C3)CC2)c(C)s1`, the solubility kinetic in series [1] is above 71 µg/mL.
Regarding `Cc1ccccc1-c1nc(CN2CCC(C(=O)NCCCN3CCC(C)(C)CC3)CC2)c(C)o1`, the solubility kinetic in series [1] is above 69 µg/mL. In addition, the Papp in series [2] stood at 241 ×10⁻⁶ cm/s.
`COc1cccc(C)c1-c1nc(CN2CCC(C(=O)NCCCN3C[C@H](C)C[C@H](C)C3)CC2)c(C)o1`: the solubility kinetic in series [1] is above 73 µg/mL. For the same compound, the Papp in series [2] stood at 198 ×10⁻⁶ cm/s.
On to `Cc1oc(-c2c(C)c(C)c(C)c(C)c2C)nc1CN1CCC(C(=O)NCCCN2C[C@H](C)C[C@H](C)C2)CC1`, for which the Papp in series [2] was 455 ×10⁻⁶ cm/s.
Regarding `Cc1ccccc1-c1nc(CN2CCC(C(=O)N3CCN(C4CCN(C)CC4)CC3)CC2)c(C)o1`, the solubility kinetic in series [1] was above 71 µg/mL. Besides, the Papp in series [2] is below 3.2 ×10⁻⁶ cm/s.
In the case of `Cc1oc(-c2c(Cl)cccc2Br)nc1CN1CCC(C(=O)NCCCN2C[C@H](C)C[C@H](C)C2)CC1`, the solubility kinetic in series [1] was above 83 µg/mL.
As to `Cc1ccc2ccccc2c1-c1nc(CN2CCC(C(=O)NCCCN3C[C@H](C)C[C@H](C)C3)CC2)c(C)o1`, the solubility kinetic in series [1] was above 76 µg/mL. The Papp in series [2] stood at 547 ×10⁻⁶ cm/s.
Consider `COc1ccc(-c2nc(CN3CCC(C(=O)NCCCN4C[C@H](C)C[C@H](C)C4)CC3)c(C)o2)cc1OC`, for which the solubility kinetic in series [1] is above 76 µg/mL. Further, in series [2], the Papp amounted to 81.9 ×10⁻⁶ cm/s.
In the same order, the values of `Cc1cccc(C)c1-c1nc(CN2CCC(C(=O)NCCCN3C[C@H](C)C[C@H](C)C3)CC2)c(C)o1` are 55.9 µg/mL (≈ 116 µM) and 254 ×10⁻⁶ cm/s.
Regarding `Cc1oc(-c2c(Cl)cccc2Cl)nc1CN1CCC(C(=O)NCCCN2C[C@H](C)C[C@H](C)C2)CC1`, the solubility kinetic in series [1] was above 77 µg/mL.
In the case of `Cc1oc(-c2c(Cl)cccc2C(F)(F)F)nc1CN1CCC(C(=O)NCCCN2C[C@H](C)C[C@H](C)C2)CC1`, in series [1], the solubility kinetic was 65.1 µg/mL (≈ 117 µM).
`CC[C@@H]1C[C@H](CC)CN(CCCNC(=O)C2CCN(Cc3nc(-c4ccccc4C)oc3C)CC2)C1` had a permeability in series [2] of 1267 ×10⁻⁶ cm/s.
Take `Cc1ccc(C)c(-c2nc(CN3CCC(C(=O)NCCCN4C[C@H](C)C[C@H](C)C4)CC3)c(C)o2)c1`: the solubility kinetic in series [1] amounted to 56.1 µg/mL (≈ 117 µM).
As to `CCCN(CCC)CCNC(=O)C1CCN(Cc2nc(-c3ccccc3C)oc2C)CC1`, the solubility kinetic in series [1] was above 65 µg/mL. Besides, the Papp in series [2] came to 913 ×10⁻⁶ cm/s.
In the case of `Cc1ccc(-c2nc(CN3CCC(C(=O)NCCCN4C[C@H](C)C[C@H](C)C4)CC3)c(C)o2)c(C)c1`, in series [1], the solubility kinetic is above 71 µg/mL. Besides, the Papp in series [2] was 353 ×10⁻⁶ cm/s.
The like results for `Cc1oc(-c2ccc(Cl)cc2)nc1CN1CCC(C(=O)NCCCN2C[C@H](C)C[C@H](C)C2)CC1` were, in that order, above 72 µg/mL and above 635 ×10⁻⁶ cm/s.
For `Cc1cccc(Cl)c1-c1nc(CN2CCC(C(=O)NCCCN3CCC(C(C)C)CC3)CC2)c(C)o1`, the solubility kinetic in series [1] is above 76 µg/mL.
In the case of `Cc1oc(-c2cccc3ccccc23)nc1CN1CCC(C(=O)NCCCN2C[C@H](C)C[C@H](C)C2)CC1`, in series [1], the solubility kinetic was above 74 µg/mL.
In the case of `Cc1ccccc1-c1nc(CN2CCC(C(=O)NCCCN3CCC(C(C)C)CC3)CC2)c(C)o1`, in series [1], the solubility kinetic is above 71 µg/mL. For the same compound, in series [2], the Papp was determined as 396 ×10⁻⁶ cm/s.
The like results for `Cc1ccc(-c2nc(CN3CCC(C(=O)NCCCN4C[C@H](C)C[C@H](C)C4)CC3)c(C)o2)cc1` were, in that order, above 69 µg/mL and 274 ×10⁻⁶ cm/s.
For the compound `Cc1oc(-c2c(F)cccc2F)nc1CN1CCC(C(=O)NCCCN2C[C@H](C)C[C@H](C)C2)CC1`, in series [1], the solubility kinetic was above 72 µg/mL. Also, the Papp in series [2] came to 82.4 ×10⁻⁶ cm/s.
For `Cc1oc(-c2cccc(Cl)c2)nc1CN1CCC(C(=O)NCCCN2C[C@H](C)C[C@H](C)C2)CC1`, the solubility kinetic in series [1] was above 72 µg/mL. The Papp in series [2] was 615 ×10⁻⁶ cm/s.
With `Cc1ccccc1-c1nc(CN2CCC(C(=O)NCCCN3C[C@H](C)C[C@H](C)C3)CC2)c(C)o1`, the solubility kinetic in series [1] is 53.9 µg/mL (≈ 115 µM). Further, the Papp in series [2] was found to be 489 ×10⁻⁶ cm/s.
In the same order, the values of `Cc1ccccc1-c1nc(CN2CCC(C(=O)NCCN3C[C@H](C)C[C@H](C)C3)CC2)c(C)o1` are above 67 µg/mL and 712 ×10⁻⁶ cm/s.
The like results for `Cc1cc(-c2nc(CN3CCC(C(=O)NCCCN4CCC(C(C)C)CC4)CC3)co2)ccc1F` were, in that order, above 72 µg/mL and 276 ×10⁻⁶ cm/s.
`Cc1ccccc1-c1nc(CN2CCC(C(=O)NCCCN3CCCC(C)C3)CC2)c(C)o1` (racemic): the solubility kinetic in series [1] is above 67 µg/mL.
Regarding `Cc1ccccc1-c1nc(CN2CCC(C(=O)NCCCN3CCCC(CC(C)C)C3)CC2)c(C)o1` (racemic), the solubility kinetic in series [1] came out at 54.9 µg/mL (≈ 111 µM). For the same compound, the Papp in series [2] worked out at 3 ×10⁻⁶ cm/s.
The like results for `Cc1ccccc1-c1nc(CN2CCC(C(=O)NCCCN3C[C@H](C)C[C@@H](C)C3)CC2)c(C)o1` (racemic) were, in that order, above 69 µg/mL and 554 ×10⁻⁶ cm/s.
In the case of `Cc1ccccc1-c1nc(CN2CCC(C(=O)NCCCN3CCCC(C(C)C)C3)CC2)c(C)o1` (racemic), in series [1], the solubility kinetic was above 71 µg/mL.
For `Cc1cccc(Cl)c1-c1nc(CN2CCC(C(=O)NCCCN3CCCC(C)C3)CC2)c(C)o1` (racemic), the solubility kinetic in series [1] came to 52.6 µg/mL (≈ 108 µM). Moreover, the Papp in series [2] was determined as 651 ×10⁻⁶ cm/s.
